Source: ChEMBL document CHEMBL3397044, “Discovery and in vitro and in vivo profiles of N-ethyl-N-[2-[3-(5-fluoro-2-pyridinyl)-1H-pyrazol-1-yl]ethyl]-2-(2H-1,2,3-triazol-2-yl)-benzamide as a novel class of dual orexin receptor antagonist” (Bioorg Med Chem, 2015)
≈ marks a conversion by molar mass, not a printed value. Calls of active or inactive are those of the source. The rule behind the calls is not given here.

Key:
[1] = Volume of distribution in Sprague-Dawley rat at 2 mg/kg, iv; assay type: ADME, organism-based; parameters: dose 2 mg/kg, route intravenous; conditions: in vivo
Summary of the method: (§1)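 Fasted male Sprague–Dawley rats (n = 3) given 2 mg/kg iv. Vd and CL taken from the iv profile. T1/2 calculated as ln2·Vd/CL.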

[2] = molecular target: T1, Orexin receptor type 2 (Rattus norvegicus) (UniProt P56719); assay: Antagonist activity against rat OX2 receptor assessed as reduction in [Ala6,12]orexin-A-induced intracellular Ca2+ mobilization incubated for 30 mins by Fluo-4 AM dye based fluorescence assay; assay type: functional, cell-based
T1 sequence (whole entry): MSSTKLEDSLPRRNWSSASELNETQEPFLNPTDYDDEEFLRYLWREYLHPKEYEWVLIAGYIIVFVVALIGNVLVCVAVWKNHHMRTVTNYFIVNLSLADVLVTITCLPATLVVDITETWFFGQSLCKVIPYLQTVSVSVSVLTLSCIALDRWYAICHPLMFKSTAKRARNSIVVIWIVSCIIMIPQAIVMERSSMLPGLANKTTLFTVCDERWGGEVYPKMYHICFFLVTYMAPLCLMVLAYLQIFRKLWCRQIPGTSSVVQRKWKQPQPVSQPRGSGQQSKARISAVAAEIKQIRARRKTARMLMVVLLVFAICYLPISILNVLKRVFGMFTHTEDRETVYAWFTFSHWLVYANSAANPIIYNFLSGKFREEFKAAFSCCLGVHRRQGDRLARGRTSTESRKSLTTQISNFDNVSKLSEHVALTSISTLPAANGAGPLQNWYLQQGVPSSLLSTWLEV
Summary of the method: (§2)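 Cells seeded at 2.4 × 10⁴/well and cultured for 18 h. Compound added for 30 min at room temperature. Peak fluorescence minus basal was normalised to the maximal [Ala6,12]orexin-A response. Kb = IC50/(1+[L]/EC50). At least three independent runs in duplicate; mean ± SE.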

Rattus norvegicus [3] = assay: Sleep promoting effect in ip dosed free moving Wistar rat with chronically implanted electrodes assessed as by polysomnogram recordings method; conditions: read-out: MED
[4] = Solubility in pH 6.8 phosphate buffer; assay type: physicochemical
Summary of the method: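 Aqueous solubility measured in pH 6.8 phosphate buffer.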

[5] = Half life in Sprague-Dawley rat at 2 mg/kg, iv; assay type: ADME, organism-based; parameters: dose 2 mg/kg, route intravenous; conditions: in vivo; summary of the method: as §1
[6] = Half life in dog at 0.5 mg/kg, iv; assay type: ADME, organism-based, Canis lupus familiaris; parameters: dose 0.5 mg/kg, route intravenous; conditions: in vivo
Summary of the method: (§3)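 Male dogs given 0.5 mg/kg iv (n = 3). Vd and CL derived from the iv profile. T1/2 = ln2·Vd/CL.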

[7] = Tmax in dog at 3 mg/kg, po; assay type: ADME, organism-based, Canis lupus familiaris; parameters: dose 3 mg/kg, route oral; conditions: in vivo
Summary of the method: (§4)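 Fasted male rats dosed orally at 10 mg/kg, and male dogs at 3 mg/kg (n = 3). Tmax read from the oral profile. F calculated against the iv arm (rat 2 mg/kg, dog 0.5 mg/kg).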

Rattus norvegicus [8] = assay: Toxicity in Sprague-Dawley rat assessed as effect on rotarod performance at 3 to 30 mg/kg, ip administered 30 mins prior to the test by rotarod test; conditions: in vivo, 0.5 h
[9] = Tmax in Sprague-Dawley rat at 10 mg/kg, po; assay type: ADME, organism-based; parameters: dose 10 mg/kg, route oral; conditions: in vivo; summary of the method: as §4
[10] = Ratio of drug level in CSF to plasma in Sprague-Dawley rat at 10 mg/kg, po
[11] = Clearance in dog at 0.5 mg/kg, iv; assay type: ADME, organism-based, Canis lupus familiaris; parameters: dose 0.5 mg/kg, route intravenous; conditions: in vivo; summary of the method: as §3
[12] = Oral bioavailability in Sprague-Dawley rat at 10 mg/kg; assay type: ADME, organism-based; conditions: in vivo; summary of the method: as §4
[13] = Drug metabolism in dog liver microsomes at 5 uM after 15 mins; assay type: ADME, Canis lupus familiaris; conditions: read-out: Drug metabolism
Summary of the method: (§5)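 Liver microsomes at 1 mg protein/mL with 5 µM compound, incubated 15 min. Value reported as percentage of compound metabolized.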

[14] = Drug metabolism in human liver microsomes at 5 uM after 15 mins; assay type: ADME; conditions: read-out: Drug metabolism; summary of the method: as §5
[15] = molecular target: T2, Orexin/Hypocretin receptor type 1 (Rattus norvegicus) (UniProt P56718); assay: Antagonist activity against rat OX1 receptor assessed as reduction in [Ala6,12]orexin-A-induced intracellular Ca2+ mobilization incubated for 30 mins by Fluo-4 AM dye based fluorescence assay; assay type: functional, cell-based; summary of the method: as §2
T2 sequence (whole entry): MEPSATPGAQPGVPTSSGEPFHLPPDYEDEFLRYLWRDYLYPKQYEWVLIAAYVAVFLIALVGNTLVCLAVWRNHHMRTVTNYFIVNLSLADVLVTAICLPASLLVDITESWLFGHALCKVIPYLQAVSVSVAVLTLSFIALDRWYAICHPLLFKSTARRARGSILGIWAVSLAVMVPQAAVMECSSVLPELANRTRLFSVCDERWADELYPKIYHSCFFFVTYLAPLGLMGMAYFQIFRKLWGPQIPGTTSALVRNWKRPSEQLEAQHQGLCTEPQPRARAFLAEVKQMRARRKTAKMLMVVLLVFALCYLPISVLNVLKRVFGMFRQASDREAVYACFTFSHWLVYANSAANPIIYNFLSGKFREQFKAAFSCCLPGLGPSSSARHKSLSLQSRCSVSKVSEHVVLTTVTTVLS

[16] = tested on: Ribosyldihydronicotinamide dehydrogenase (NQO2) (Homo sapiens); assay: Binding affinity to MT3 receptor (unknown origin) at 10 uM
[17] = Drug excretion in rat bile; assay type: ADME, tissue-based; conditions: read-out: Drug excretion
Rattus norvegicus [18] = assay: Sleep promoting effect in free moving Wistar rat with chronically implanted electrodes assessed as increase in duration of NREM sleep at 10 and 30 mg/kg, ip by polysomnogram recordings method; assay type: functional, organism-based; parameters: dose 30 mg/kg
Summary of the method: (§6)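 Male Wistar rats, 10 weeks old, implanted under pentobarbital with frontal and parietal EEG screw electrodes plus EMG. Recovered ≥7 days, then singly housed and acclimated, tethered and freely moving. Dosed ip between 18:50 and 19:00, before lights-off. EEG filtered 0.16–30 Hz, EMG 5.3–1000 Hz, scored in 8-s epochs. Sleep latency = first 15 consecutive sleep epochs. Analysed over 2 h; n = 8–10; Dunnett or Steel tests.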

[19] = Clearance in Sprague-Dawley rat at 2 mg/kg, iv; assay type: ADME, organism-based; parameters: dose 2 mg/kg, route intravenous; conditions: in vivo; summary of the method: as §1
[20] = Ratio of drug level in brain to plasma in Sprague-Dawley rat at 10 mg/kg, po; conditions: read-out: BPR
[21] = Drug metabolism in rat liver microsomes at 5 uM after 15 mins; assay type: ADME; conditions: read-out: Drug metabolism; summary of the method: as §5
Rattus norvegicus [22] = assay: Sleep promoting effect in free moving Wistar rat with chronically implanted electrodes assessed as reduction in latency until total sleep at 3 to 30 mg/kg, ip by polysomnogram recordings method; assay type: functional, organism-based; summary of the method: as §6
[23] = Oral bioavailability in dog at 3 mg/kg; assay type: ADME, organism-based, Canis lupus familiaris; conditions: in vivo; summary of the method: as §4
Rattus norvegicus [24] = assay: Sleep promoting effect in free moving Wistar rat with chronically implanted electrodes assessed as increase in duration of REM sleep at 10 and 30 mg/kg, ip after 2 hrs by polysomnogram recordings method; assay type: functional, organism-based; parameters: dose 30 mg/kg; summary of the method: as §6
[25] = Drug excretion in rat urine; assay type: ADME; conditions: read-out: Drug excretion
[26] = Cmax in free moving Wistar rat with chronically implanted electrodes 3 mg/kg, ip after 0.33 hrs; assay type: ADME, organism-based; parameters: dose 3 mg/kg, route intraperitoneal; conditions: in vivo
[27] = Volume of distribution in dog at 0.5 mg/kg, iv; assay type: ADME, organism-based, Canis lupus familiaris; parameters: dose 0.5 mg/kg, route intravenous; conditions: in vivo; summary of the method: as §3

For `CCN(CCn1ccc(-c2ccc(F)cn2)n1)C(=O)c1ccccc1-n1nccn1`, the Vd [1] was 1.71 L/kg, the Kb [2] was 6.06 nM and the minimal effective dose (Rattus norvegicus [3]) was 3 mg/kg. It also gave a solubility [4] of 30.2 µg/mL (≈ 74.5 µM), a half-life [5] of 17.9 min and a half-life [6] of 57.7 min. The Tmax [7] was 40 min, the Activity (Rattus norvegicus [8]) was “Non-toxic” and the Tmax [9] was 50 min. For the same compound, the Kp [10] was 0.06, the clearance [11] was 9.97 mL/min/kg and the bioavailability [12] was 14.9%. For the same compound, the metabolised at 0.25 h, 5 µM [13] was 7.3%, the metabolised at 0.25 h, 5 µM [14] was 24.1% and the Kb [15] was 5.08 nM. The Activity [16] was 66%, the dose excreted [17] was 0.2% and the Activity (Rattus norvegicus [18]) was “Active”. For the same compound, the clearance [19] was 66 mL/min/kg, the Kp [20] was 0.17 and the metabolised at 0.25 h, 5 µM [21] was 79.9%. The Activity (Rattus norvegicus [22]) was “Dose-dependent effect”, the bioavailability [23] was 80.2% and the Activity (Rattus norvegicus [24]) was “inactive”. It also gave a dose excreted [25] of 0.4%, a Cmax [26] of 728 nM and a Vd [27] of 0.745 L/kg.
